ChEMBL document CHEMBL1126117, “Synthesis and chemical characterization of N-substituted phenoxazines directed toward reversing vinca alkaloid resistance in multidrug-resistant cancer cells” (J Med Chem, 1992)

Tests used:
[1] = test system: KB; test: Increase in the accumulation of vinblastine in multi-drug resistant KB8-5 (HeLa variant) cell line in vitro.; type: functional, Homo sapiens; set-up: concentration or dose not given beside the values
Summary of the method: (§1)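 Radiolabel accumulation. Cell monolayers (2×10^6 cells, attached overnight; KBChR-8-5 kept with 10 ng/mL colchicine) were washed and held 10 min in physiologic Tris buffer. They were then given serum-free RPMI-1640 in 25 mM Hepes, pH 7.4, with [3H]VCR (70.4 nM) or [3H]VLB (49.5 nM), ±modulator at 100 μM (<0.1% DMSO), for 2 h at room temperature. Cells were washed in ice-cold PBS, trypsinized and scintillation-counted, with cell number counted per dish. Percent control = uptake with/without modulator ×100. Mean of two experiments, each done in triplicate.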

[2] = test system: GC3/Cl; test: Increase in the accumulation of vinblastine in multi-drug resistant GC3/Cl (human adenocarcinoma) cell line in vitro.; type: functional; set-up: concentration or dose not given beside the values
[3] = test system: KB; test: Increase in the accumulation of vincristine in multi-drug resistant KB8-5 (HeLa variant) cell line in vitro.; type: functional, Homo sapiens; set-up: concentration or dose not given beside the values; summary of the method: as §1
[4] = test system: KB; test: Concentration required to produce 50% reduction in clonogenic survival of KB8-5 cell line.; type: functional, cell-based; conditions: Homo sapiens
Summary of the method: (§2)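 Clonogenic survival. KBChR-8-5 cells were plated in triplicate at 1000/well and GC3 cells at 3000/well. After 24 h the medium was replaced with fresh medium holding modulator at 1-100 μM (final 0.1% DMSO). Cells were kept 7 days at 37 °C, then stained with crystal violet and the colonies counted. The 50% and 10% colony-reduction concentrations were read from concentration-survival curves versus controls.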

[5] = test system: GC3/Cl; test: Inhibitory concentration was evaluated by measuring the potentiation of VLB cytotoxicity in GC3/Cl cell line.; type: functional, cell-based; conditions: Homo sapiens
Summary of the method: (§3)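 Colony-formation assay. Cells were given graded VCR or VLB continuously for 7 days at 37 °C, with or without modulator at the concentration that alone reduced colony formation by 10%. Colonies were then stained with crystal violet and counted. Vinca IC50 values were derived with and without modulator, and the result was expressed as fold potentiation.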

[6] = test system: GC3/Cl; test: Concentration required to produce 50% reduction in clonogenic survival of GC3/Cl cell line.; type: functional, cell-based; conditions: Homo sapiens; summary of the method: as §2
[7] = test system: KB; test: Concentration required to produce 10% reduction in clonogenic survival of KB8-5 cell line.; type: functional; conditions: Homo sapiens; summary of the method: as §2
[8] = test system: GC3/Cl; test: Inhibitory concentration was evaluated by measuring the potentiation of VCR cytotoxicity in GC3/Cl cell line.; type: functional, cell-based; conditions: Homo sapiens; summary of the method: as §3
[9] = test system: KB; test: Inhibitory concentration was evaluated by measuring the potentiation of VCR cytotoxicity in KB8-5 cell line.; type: functional, cell-based; conditions: Homo sapiens; summary of the method: as §3
[10] = test system: GC3/Cl; test: Concentration required to produce 10% reduction in clonogenic survival of GC3/Cl cell line.; type: functional, cell-based; conditions: Homo sapiens; summary of the method: as §2
[11] = test system: KB; test: Inhibitory concentration was evaluated by measuring the potentiation of VLB cytotoxicity in KB8-5 cell line.; type: functional, cell-based; conditions: Homo sapiens; summary of the method: as §3
[12] = test system: KB; test: Percent control was evaluated by measuring the ability to increase the vinca alkaloid, vinblastine(VLB) in KB8-5 cell line.; type: functional, Homo sapiens; summary of the method: as §1
[13] = test system: KB; test: Percent control was evaluated by measuring the ability to increase the vinca alkaloid, vincristine(VCR) in KB8-5 cell line.; type: functional, Homo sapiens; summary of the method: as §1
[14] = test system: GC3/Cl; test: Increase in the accumulation of vincristine in multi-drug resistant GC3/Cl (human adenocarcinoma) cell line in vitro.; type: functional

Q: How did the Control [1] turn out when COc1ccc(CCN(C)CCCC(C#N)(c2ccc(OC)c(OC)c2)C(C)C)cc1OC (stereo not given) was run?
A: 1124%

Q: For OCCN1CCN(CCCN2c3ccccc3Oc3ccccc32)CC1, which Control [1] is on record?
A: 824%

Q: And the Control [2]?
A: 879%

Q: What about the Control [3] of the same compound?
A: 343%

Q: With c1ccc2c(c1)Oc1ccccc1N2CCCCN1CCOCC1 as the compound, how does the Control [1] read?
A: 2684%

Q: And the Control [2]?
A: 1175%

Q: And the IC50 [4]?
A: 18 µM

Q: What about the IC50 [5] of the same compound?
A: 0.002 µM

Q: And the Control [3]?
A: 702%

Q: And the IC50 [6]?
A: 17 µM

Q: What about the IC10 [7] of the same compound?
A: 6 µM

Q: And the IC50 [8]?
A: 0.0024 µM

Q: What about the IC50 [9] of the same compound?
A: 0.0045 µM

Q: What about the IC10 [10] of the same compound?
A: 10 µM

Q: And the IC50 [11]?
A: 0.002 µM

Q: How did the Control [1] turn out when CCN(CC)CCCCN1c2ccccc2Oc2ccccc21 was run?
A: 697%

Q: And the Control [2]?
A: 737%

Q: What about the Control [3] of the same compound?
A: 211%

Q: What does the source list for O=C(CCl)N1c2ccccc2Oc2ccccc21?
A: Control [12]: 236%; Control [13]: 138%

Q: OCCN(CCO)CCCN1c2ccccc2Oc2ccccc21 was tested. Which Control [1] did it give?
A: 1666%

Q: What about the Control [2] of the same compound?
A: 1070%

Q: What about the IC50 [4] of the same compound?
A: 38 µM

Q: What about the IC50 [5] of the same compound?
A: 0.002 µM

Q: What about the Control [3] of the same compound?
A: 473%

Q: What about the IC50 [6] of the same compound?
A: 37 µM

Q: What about the IC10 [7] of the same compound?
A: 25 µM

Q: What about the IC50 [8] of the same compound?
A: 0.0048 µM

Q: And the IC50 [9]?
A: 0.0059 µM

Q: What about the IC10 [10] of the same compound?
A: 25 µM

Q: And the IC50 [11]?
A: 0.0027 µM

Q: What does the source list for c1ccc2c(c1)Oc1ccccc1N2CCCCN1CCCC1?
A: Control [1]: 477%; Control [2]: 1315%; IC50 [4]: < 7 µM; Control [3]: 198%; IC50 [6]: 7 µM

Q: Which results are given for c1ccc2c(c1)Oc1ccccc1N2CCCN1CCCC1?
A: Control [1]: 969%; Control [2]: 757%; Control [14]: 250%; Control [3]: 408%

Q: How did the Control [1] turn out when OCCN(CCO)CCCCN1c2ccccc2Oc2ccccc21 was run?
A: 403%

Q: What about the Control [2] of the same compound?
A: 1165%

Q: And the IC50 [4]?
A: < 10 µM

Q: What about the Control [3] of the same compound?
A: 92%

Q: And the IC50 [6]?
A: 16 µM

Q: For O=C(CN1CCOCC1)N1c2ccccc2Oc2ccccc21, which Control [1] is on record?
A: 674%

Q: What about the Control [3] of the same compound?
A: 290%

Q: Which results are given for O=C(CN1CCCCC1)N1c2ccccc2Oc2ccccc21?
A: Control [1]: 2023%; IC50 [4]: 73 µM; IC50 [5]: 0.0022 µM; Control [3]: 326%; IC50 [6]: 88 µM; IC10 [7]: 40 µM; IC50 [8]: 0.0029 µM; IC50 [9]: 0.006 µM; IC10 [10]: 40 µM; IC50 [11]: 0.0023 µM

Q: With c1ccc2c(c1)Oc1ccccc1N2CCCCN1CCCCC1 as the compound, how does the Control [1] read?
A: 1071%

Q: What about the Control [2] of the same compound?
A: 1121%

Q: What about the IC50 [4] of the same compound?
A: < 7 µM

Q: And the Control [3]?
A: 196%

Q: And the IC50 [6]?
A: 7 µM

Q: For CCN(CC)CCCN1c2ccccc2Oc2ccccc21, which Control [1] is on record?
A: 2123%

Q: What about the Control [2] of the same compound?
A: 1025%

Q: And the IC50 [4]?
A: 15 µM

Q: What about the Control [3] of the same compound?
A: 546%

Q: What about the IC50 [6] of the same compound?
A: 10 µM

Q: Which Control [1] does the source give for OCCN1CCN(CCCCN2c3ccccc3Oc3ccccc32)CC1 here?
A: 188%

Q: What about the Control [2] of the same compound?
A: 1340%

Q: And the IC50 [4]?
A: < 7 µM

Q: What about the Control [3] of the same compound?
A: 91%

Q: What about the IC50 [6] of the same compound?
A: 7 µM

Q: How did the Control [1] turn out when ClCCCN1c2ccccc2Oc2ccccc21 was run?
A: 342%

Q: And the Control [2]?
A: 570%

Q: And the IC50 [4]?
A: 57 µM

Q: What about the IC50 [5] of the same compound?
A: 0.0017 µM

Q: And the Control [3]?
A: 454%

Q: What about the IC50 [6] of the same compound?
A: 83 µM

Q: What about the IC10 [7] of the same compound?
A: 20 µM

Q: And the IC50 [8]?
A: 0.002 µM

Q: And the IC50 [9]?
A: 0.0118 µM

Q: And the IC10 [10]?
A: 50 µM

Q: And the IC50 [11]?
A: 0.0053 µM

Q: What does the source list for O=C(CN1CCCC1)N1c2ccccc2Oc2ccccc21?
A: Control [1]: 776%; Control [3]: 188%

Q: What does the source list for O=C(N1c2ccccc2Oc2ccccc21)C(F)(F)F?
A: Control [1]: 827%; Control [14]: 230%; Control [3]: 415%

Q: For c1ccc2c(c1)Oc1ccccc1N2CCCN1CCCCC1, which Control [1] is on record?
A: 1227%

Q: And the Control [2]?
A: 633%

Q: And the Control [3]?
A: 435%

Q: For O=C(CN1CCN(CCO)CC1)N1c2ccccc2Oc2ccccc21, which Control [1] is on record?
A: 776%

Q: And the Control [3]?
A: 280%

Q: Which results are given for c1ccc2c(c1)Oc1ccccc1N2CCCN1CCOCC1?
A: Control [1]: 1717%; Control [2]: 960%; IC50 [4]: 73 µM; IC50 [5]: 0.002 µM; Control [3]: 742%; IC50 [6]: 40 µM; IC10 [7]: 25 µM; IC50 [8]: 0.0021 µM; IC50 [9]: 0.0019 µM; IC10 [10]: 25 µM; IC50 [11]: 0.0016 µM

Q: What does the source list for CCN(CC)CC(=O)N1c2ccccc2Oc2ccccc21?
A: Control [1]: 953%; Control [14]: 160%; Control [3]: 184%

Q: With ClCCCCN1c2ccccc2Oc2ccccc21 as the compound, how does the Control [1] read?
A: 792%

Q: And the Control [2]?
A: 361%

Q: What about the Control [3] of the same compound?
A: 398%
